Counter-ions that a name gives are not always drawn. The source made the active and inactive calls. The rule behind the calls is not given here.
Experiments:
[1] = biological target: T1, Potassium voltage-gated channel subfamily A member 5 (Homo sapiens, UniProt P22460); test: Inhibition of human Kv1.5 channel expressed in HEK293 cells by whole cell patch clamp assay; assay type: cell-based
Procedure, shortened: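 Whole-cell patch clamp was done on transfected HEK293 cells, harvested by trypsin and used the same day, with 4–6 MΩ pipettes at 25 °C. IKur was elicited by 500-ms steps to +60 mV from a −80 mV holding potential at 0.1 Hz. Compound was applied at least 5 min after current stabilization. IC50 came from cell-by-cell Hill fits, with at least 3 cells per concentration; mean ± SD.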

[2] = Dissociation constant, pKa of the compound; assay type: physicochemical
Procedure, shortened: (§1)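 pKa and log D at pH 7.4 were determined by Avdeef–Bucher potentiometric titration on a Gemini Profiler instrument.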

[3] = Partition coefficient, log D of the compound at pH 7.4; assay type: physicochemical; settings: octanol/water; procedure, shortened: as §1
[4] = system: MDCK; test: (§2) Apparent permeability from basolateral to apical side in MDCK cells; assay type: ADME, cell-based, Canis lupus familiaris; settings: dog
Procedure, shortened: (§3)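 Bidirectional transport (apical→basolateral and basolateral→apical) was measured in parental MDCK cells and in MDR1-MDCK cells, which stably express multidrug resistance gene 1, to assess P-glycoprotein substrate status. Apparent permeability coefficients (Papp) were determined for each direction. Efflux ratios are ratios of the directional Papp values, computed per cell line. Mean ± SD, n = 3.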

[5] = system: MDCK; test: (§4) Apparent permeability from apical to basolateral side in MDCK cells; assay type: ADME, cell-based, Canis lupus familiaris; settings: dog; procedure, shortened: as §3
[6] = system: MDR1; test: (§5) Apparent permeability from basolateral to apical side in MDCK cells expressing MDR1; assay type: ADME, cell-based, Canis lupus familiaris; settings: dog, MDCK-MDR1; procedure, shortened: as §3
[7] = system: MDR1; test: (§6) Apparent permeability from apical to basolateral side in MDCK cells expressing MDR1; assay type: ADME, cell-based, Canis lupus familiaris; settings: dog, MDCK-MDR1; procedure, shortened: as §3
[8] = system: MDCK; test: Efflux ratio of permeability from apical to basolateral over basolateral to apical in MDCK cells; assay type: ADME, cell-based, Canis lupus familiaris; settings: dog; procedure, shortened: as §3
[9] = system: MDCK; test: Efflux ratio of permeability from apical to basolateral over basolateral to apical in MDCK cells expressing MDR1; assay type: ADME, cell-based, Canis lupus familiaris; settings: dog; procedure, shortened: as §3
[10] = system: MDCK; test: as §5; assay type: ADME, cell-based, Canis lupus familiaris; settings: dog, mdck; procedure, shortened: as §3
[11] = system: MDCK; test: as §6; assay type: ADME, cell-based, Canis lupus familiaris; settings: dog, mdck; procedure, shortened: as §3
[12] = system: Rattus norvegicus; test: Inhibition of Cacl2-Ach-induced atrial fibrillation Sprague-Dawley rat model assessed as reduction in duration of atrial fibrillation at 1.25 mg/kg, ip during day 1 to day 3; assay type: functional, organism-based; set-up: dose 1.25 mg/kg; settings: Cardiac atrium
[13] = system: Rattus norvegicus; test: Inhibition of Cacl2-Ach-induced atrial fibrillation Sprague-Dawley rat model assessed as reduction in duration of atrial fibrillation at 1.25 mg/kg, ip during day 4 to day 7; assay type: functional, organism-based; set-up: dose 1.25 mg/kg; settings: Cardiac atrium
[14] = system: Rattus norvegicus; test: Inhibition of Cacl2-Ach-induced atrial fibrillation Sprague-Dawley rat model assessed as increase in atrial effective refractory period at 1.25 mg/kg, ip; settings: Cardiac atrium
[15] = biological target: T1, Potassium voltage-gated channel subfamily A member 5; test: Inhibition of human Kv1.5 channel expressed in HEK293 cells at 11 uM by whole cell patch clamp assay; assay type: cell-based
[16] = as §2; assay type: ADME, cell-based, Canis lupus familiaris; settings: dog; procedure, shortened: as §3
[17] = as §4; assay type: ADME, cell-based, Canis lupus familiaris; settings: dog; procedure, shortened: as §3
[18] = system: Rattus norvegicus; test: Inhibition of Cacl2-Ach-induced atrial fibrillation Sprague-Dawley rat model assessed as reduction in duration of atrial fibrillation at 2.5 mg/kg, ip during day 1 to day 3; assay type: functional, organism-based; set-up: dose 2.5 mg/kg; settings: Cardiac atrium
[19] = system: Rattus norvegicus; test: Inhibition of Cacl2-Ach-induced atrial fibrillation Sprague-Dawley rat model assessed as reduction in duration of atrial fibrillation at 2.5 mg/kg, ip during day 4 to day 7; assay type: functional, organism-based; set-up: dose 2.5 mg/kg; settings: Cardiac atrium
[20] = system: Rattus norvegicus; test: Inhibition of Cacl2-Ach-induced atrial fibrillation Sprague-Dawley rat model assessed as increase in atrial effective refractory period at 2.5 mg/kg, ip; settings: Cardiac atrium
[21] = Toxicity in SPF mouse compound administered through iv; assay type: organism-based; settings: in vivo
Procedure, shortened: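 Acute toxicity by tail-vein iv injection in SPF mice: 70 animals in 7 groups, one given distilled water (30 mL/kg) and six given 84.6, 79.8, 75.3, 71, 67 or 63.2 mg/kg. Behaviour, mental state, excrement and death observed continuously over 0-0.5 h, every 0.5 h to 6 h, then daily for 15 days. LD50 derived by the Bliss-Finney method.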

T1 sequence (P22460 whole entry): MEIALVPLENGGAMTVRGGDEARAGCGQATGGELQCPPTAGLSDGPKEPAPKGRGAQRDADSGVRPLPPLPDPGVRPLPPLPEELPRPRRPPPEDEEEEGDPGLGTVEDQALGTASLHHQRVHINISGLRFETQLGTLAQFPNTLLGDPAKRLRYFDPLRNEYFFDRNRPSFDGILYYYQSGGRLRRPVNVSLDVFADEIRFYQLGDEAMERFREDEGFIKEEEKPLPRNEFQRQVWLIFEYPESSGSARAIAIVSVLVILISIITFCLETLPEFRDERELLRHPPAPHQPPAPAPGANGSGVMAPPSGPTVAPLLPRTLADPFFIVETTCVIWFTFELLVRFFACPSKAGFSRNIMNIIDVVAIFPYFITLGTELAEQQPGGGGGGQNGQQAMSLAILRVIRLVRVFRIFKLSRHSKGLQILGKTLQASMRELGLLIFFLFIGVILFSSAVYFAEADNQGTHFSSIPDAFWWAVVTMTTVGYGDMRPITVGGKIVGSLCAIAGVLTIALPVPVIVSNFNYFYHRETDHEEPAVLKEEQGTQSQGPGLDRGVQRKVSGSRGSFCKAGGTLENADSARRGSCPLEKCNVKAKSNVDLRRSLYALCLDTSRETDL

O=C(CN1CCN(CCOc2ccccc2Cl)CC1)Nc1nccs1
IC50 [1]: 3.39 µM

Cc1ccccc1OCCN1CCN(CC(=O)Nc2nccs2)CC1
IC50 [1]: 1.24 µM | pKa [2]: 7.11 | logD [3]: 2.45 | Papp [4]: 34.2 ×10⁻⁶ cm/s | Papp [5]: 32.2 ×10⁻⁶ cm/s | Papp B→A [6]: 32.3 ×10⁻⁶ cm/s | Papp A→B [7]: 28.9 ×10⁻⁶ cm/s | Ratio [8]: 1.09 | Ratio [9]: 0.92

O=C(CN1CCN(CCOc2ccc(Cl)cc2)CC1)Nc1ccccc1
IC50 [1]: 4.38 µM

O=C(c1cccs1)N1CCN(CCOc2ccccc2Cl)CC1
IC50 [1]: 9.74 µM

O=C(CN1CCN(CCOc2ccc(OC(F)(F)F)cc2)CC1)Nc1nccs1
IC50 [1]: 2.29 µM | pKa [2]: 6.74 | logD [3]: 3.94 | Papp [4]: 16.9 ×10⁻⁶ cm/s | Papp [5]: 12.2 ×10⁻⁶ cm/s | Papp [10]: 19.6 ×10⁻⁶ cm/s | Papp [11]: 16.3 ×10⁻⁶ cm/s | Ratio [8]: 1.5 | Ratio [9]: 1.42

N#Cc1ccc(OCCN2CCN(CC(=O)Nc3ccccc3)CC2)cc1
IC50 [1]: 9.1 µM

Cc1ccc(C(=O)N2CCN(CCOc3ccc(Cl)cc3)CC2)cc1
IC50 [1]: 4.51 µM

N#Cc1ccc(OCCN2CCN(C(=O)c3ccccc3)CC2)cc1
IC50 [1]: 4.23 µM

O=C(CN1CCN(CCOc2ccc(OC(F)(F)F)cc2)CC1)Nc1ccccc1
IC50 [1]: 7.33 µM

COc1ccc(C(=O)N2CCN(CCOc3ccc(Cl)cc3)CC2)cc1
IC50 [1]: 5.5 µM

O=C(c1ccccc1)N1CCN(CCOc2ccccc2)CC1
IC50 [1]: 38.8 µM

CCCCc1oc2ccc(NS(C)(=O)=O)cc2c1C(=O)c1ccc(OCCCN(CCCC)CCCC)cc1 [DRONEDARONE HYDROCHLORIDE]
IC50 [1]: 2.37 µM | Activity [12]: inactive | Activity [13]: Active | Activity [14]: Active

COc1ccc(OCCN2CCN(C(=O)c3cccs3)CC2)cc1
IC50 [1]: 21.9 µM

O=C(CN1CCN(CCOc2ccc(Cl)cc2)CC1)Nc1nccs1
IC50 [1]: 5.18 µM

CCOC(=O)c1ccc(OCCN2CCN(CC(=O)Nc3nccs3)CC2)cc1
inhibition [15]: 32.1%

O=C(c1ccccc1Cl)N1CCN(CCOc2ccccc2)CC1
IC50 [1]: 56.7 µM

O=C(CN1CCN(CCOc2ccc3ccccc3c2)CC1)Nc1nccs1
IC50 [1]: 68 µM

O=C(c1cccs1)N1CCN(CCOc2ccc(Cl)cc2Cl)CC1
IC50 [1]: 1.48 µM | pKa [2]: 5.23 | logD [3]: 3.73 | Papp B→A [16]: 19.1 ×10⁻⁶ cm/s | Papp A→B [17]: 17 ×10⁻⁶ cm/s | Papp B→A [6]: 31.5 ×10⁻⁶ cm/s | Papp A→B [7]: 39.1 ×10⁻⁶ cm/s | Ratio [8]: 0.89 | Ratio [9]: 1.24

Cc1ccc(NC(=O)CN2CCN(CCOc3ccc(Cl)cc3)CC2)cc1
IC50 [1]: 5.02 µM

Cc1ccc(OCCN2CCN(CC(=O)Nc3nccs3)CC2)c(C)c1
IC50 [1]: 17.2 µM

O=C(CN1CCN(CCOc2ccc(Cl)cc2)CC1)Nc1ccccc1Cl
IC50 [1]: 3.59 µM

O=C(CN1CCN(CCOc2ccccc2)CC1)Nc1ccccc1Cl
IC50 [1]: 29.4 µM

Cc1cccc(C)c1OCCN1CCN(CC(=O)Nc2nccs2)CC1
IC50 [1]: 85.9 µM

Cc1ccccc1OCCN1CCN(CC(=O)Nc2ccccc2)CC1
IC50 [1]: 11.8 µM

COc1ccc(OCCN2CCN(CC(=O)Nc3nccs3)CC2)cc1
IC50 [1]: 9.13 µM

COc1ccc(NC(=O)CN2CCN(CCOc3ccccc3)CC2)cc1
IC50 [1]: 10.1 µM

O=C(c1cccs1)N1CCN(CCOc2ccccc2)CC1
IC50 [1]: 37.5 µM

Cc1ccc(NC(=O)CN2CCN(CCOc3ccc(C#N)cc3)CC2)cc1
IC50 [1]: 4.49 µM

O=C(c1ccccc1)N1CCN(CCOc2ccc(Cl)cc2)CC1
IC50 [1]: 3.97 µM

COc1ccc(C(=O)N2CCN(CCOc3ccccc3)CC2)cc1
IC50 [1]: 16.1 µM

Cc1ccc(OCCN2CCN(CC(=O)Nc3nccs3)CC2)cc1C
IC50 [1]: 50.2 µM

Cc1ccc(OCCN2CCN(C(=O)c3ccccc3)CC2)cc1
IC50 [1]: 25.3 µM

O=C(CN1CCN(CCOc2ccccc2)CC1)Nc1ccccc1
IC50 [1]: 28.6 µM

CC(C)(C)c1ccc(OCCN2CCN(CC(=O)Nc3nccs3)CC2)cc1
IC50 [1]: 63.2 µM

COc1ccc(NC(=O)CN2CCN(CCOc3ccc(C#N)cc3)CC2)cc1
IC50 [1]: 14.5 µM

O=C(CN1CCN(CCOc2ccccc2)CC1)Nc1nccs1
IC50 [1]: 29.3 µM

O=C(c1cccs1)N1CCN(c2ccc(OC(F)(F)F)cc2)CC1
IC50 [1]: 48.4 µM

O=C(c1cccs1)N1CCN(CCOc2ccc(F)cc2)CC1
IC50 [1]: 12.7 µM

Cc1ccc(OCCN2CCN(CC(=O)Nc3nccs3)CC2)cc1
IC50 [1]: 8.93 µM

CC(C)NCC(O)c1ccc(NS(C)(=O)=O)cc1 (stereo unspecified)
Activity [18]: inactive | Activity [19]: Active | Activity [20]: Active

COc1ccc(NC(=O)CN2CCN(CCOc3ccc(Cl)cc3)CC2)cc1
IC50 [1]: 2.62 µM

N#Cc1ccc(OCCN2CCN(CC(=O)Nc3nccs3)CC2)cc1
IC50 [1]: 0.97 µM | pKa [2]: 6.37 | logD [3]: 1.72 | Papp [4]: 16.7 ×10⁻⁶ cm/s | Papp [5]: 14.8 ×10⁻⁶ cm/s | Papp [10]: 19.8 ×10⁻⁶ cm/s | Papp [11]: 18.9 ×10⁻⁶ cm/s | Ratio [8]: 1.14 | Ratio [9]: 1.14

O=C(c1cccs1)N1CCN(CCOc2ccc(Br)cc2)CC1
IC50 [1]: 12.2 µM

CCOc1ccccc1OCCN1CCN(CC(=O)Nc2nccs2)CC1
inhibition [15]: 11.9%

O=C(c1cccs1)N1CCN(CCOc2ccc(Cl)cc2)CC1
IC50 [1]: 0.72 µM | pKa [2]: 6.35 | logD [3]: 1.94 | Papp B→A [16]: 21.9 ×10⁻⁶ cm/s | Papp A→B [17]: 21.3 ×10⁻⁶ cm/s | Papp B→A [6]: 19.3 ×10⁻⁶ cm/s | Papp A→B [7]: 16.1 ×10⁻⁶ cm/s | Ratio [8]: 0.97 | Ratio [9]: 0.84 | Activity [12]: inactive | Activity [18]: inactive | Activity [13]: Active | Activity [19]: Active | LD50 [21]: 73.7 mg/kg | Activity [20]: Active | Activity [14]: Active

O=C(c1cccs1)N1CCN(CCOc2ccc(OC(F)(F)F)cc2)CC1
IC50 [1]: 6.44 µM

N#Cc1ccc(OCCN2CCN(C(=O)c3cccs3)CC2)cc1
IC50 [1]: 10.2 µM

Cc1ccc(NC(=O)CN2CCN(CCOc3ccccc3)CC2)cc1
IC50 [1]: 16.1 µM

Cc1ccc(C(=O)N2CCN(CCOc3ccccc3)CC2)cc1
IC50 [1]: 7.14 µM

Cc1ccccc1OCCN1CCN(C(=O)c2cccs2)CC1
IC50 [1]: 13.5 µM

Cc1ccc(OCCN2CCN(C(=O)c3cccs3)CC2)cc1
IC50 [1]: 1.52 µM | pKa [2]: 6.4 | logD [3]: 3.24 | Papp B→A [16]: 31.1 ×10⁻⁶ cm/s | Papp A→B [17]: 20 ×10⁻⁶ cm/s | Papp B→A [6]: 32.8 ×10⁻⁶ cm/s | Papp A→B [7]: 25.6 ×10⁻⁶ cm/s | Ratio [8]: 0.64 | Ratio [9]: 0.78
